Test results: ChEMBL document CHEMBL4339209, “Chemical modifications of imidazole-containing alkoxyamines increase C-ON bond homolysis rate: Effects on their cytotoxic properties in glioblastoma cells” (Bioorg Med Chem, 2019)
The source made the active and inactive calls. The calls are words filed in the database; no cut-off is given here.

Legend:
[1] = Dissociation constant, pKa of the compound in 1:1 v/v D2O/CD3OD by 1H-NMR spectrometric method; type: physicochemical; details: 1:1 v/v D2O/CD3OD; read-out: pKa
How it was run: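 Samples in D2O/CD3OD (1:1 v/v) were adjusted with DCl/NaOD to a series of pH* values, read on a meter calibrated with non-deuterated standards, and 1H-NMR was recorded at 400 MHz. Imidazole proton chemical shifts were plotted against pH* and fitted sigmoidally. The pKa* was converted by pH = 0.929 pH* + 0.42.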

[2] = Half life in H2O/MeOH buffered with Na2CO3/NaHCO3 at pH 10.3 in presence of alkyl radical scavenger TEMPOR by 31P[1H]-NMR analysis; type: physicochemical; details: for half-life: H2O/MeOH buffered with Na2CO3/NaHCO3, pH 10.3
[3] = Half life in H2O/MeOH buffered with HCl/KCl at pH 2.2 in presence of alkyl radical scavenger TEMPOR by 31P[1H]-NMR analysis; type: physicochemical; details: for half-life: H2O/MeOH buffered with HCl/KCl
[4] = Stability in H2O/MeOH buffered with Na2CO3/NaHCO3 at pH 10.3 assessed as temperature; type: physicochemical; details: buffer
[5] = Stability in H2O/MeOH buffered with HEPES/NaCl at pH 7.4 assessed as temperature; type: physicochemical; details: buffer
[6] = Stability in H2O/MeOH buffered with HCl/KCl at pH 2.2 assessed as temperature; type: physicochemical; details: buffer
[7] = Half life in H2O/MeOH buffered with HEPES/NaCl at pH 7.4 in presence of alkyl radical scavenger TEMPOR by 31P[1H]-NMR analysis; type: physicochemical; details: for half-life: H2O/MeOH buffered with HEPES/NaCl
U-87 MG = assay: Cytotoxicity against human U87MG cells assessed as reduction in cell survival measured after 72 hrs by MTT assay; type: functional, cell-based, U-87MG ATCC; details: for Activity: U-87MG ATCC
How it was run: (§1)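 MTT viability on 2D cultures, U87-MG in DMEM and U251-MG in EMEM with […], both with 10% FBS and Pen Strep. 5000 cells seeded, then 72 h exposure to 500, 250, 100, 50, 25, 10 and 5 μM (DMSO at most […]). MTT 0.5 mg/mL for 1 h, formazan in DMSO read at 550 nm. Survival as % of control. IC50 determined graphically. At least triplicate.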

[8] = n-octanol/phosphate buffered saline partition coefficient, log D of the compound at pH 7.4 by shake-flask method; type: physicochemical; details: n-octanol/phosphate buffered saline, read-out: logD
How it was run: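 Shake-flask partition between pre-saturated n-octanol and PBS at pH 7.4. The aqueous phase was quantified by RP-HPLC on a 4.6 × 50 mm column, eluting with CH3CN/H2O (each with 0.1% TFA) from 10:90 to 100:0 over 10 min.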

[9] = Stability in DMSO assessed as temperature; type: physicochemical
[10] = Stability in DMSO/TsOH assessed as temperature; type: physicochemical
[11] = Drug homolysis in DMSO assessed as activation energy in presence of alkyl radical scavenger TEMPOR by 31P[1H]-NMR analysis
[12] = Drug homolysis in DMSO/TsOH assessed as activation energy in presence of alkyl radical scavenger TEMPOR by 31P[1H]-NMR analysis
[13] = Drug homolysis in DMSO assessed as rate constant by measuring nitroxide level in presence of alkyl radical scavenger TEMPOR by 31P[1H]-NMR analysis
[14] = Drug homolysis in DMSO/TsOH assessed as rate constant by measuring nitroxide level in presence of alkyl radical scavenger TEMPOR by 31P[1H]-NMR analysis
U-251 [15] = assay: Cytotoxicity against human U251MG cells assessed as reduction in cell survival measured after 72 hrs by MTT assay; type: functional, cell-based; how it was run: as §1
U-251 [16] = assay: Cytotoxicity against human U251MG cells assessed as reduction in cell survival at IC50 measured after 72 hrs in presence of alkyl radical scavenger troxerutin by MTT assay; type: functional, cell-based
How it was run: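 U251-MG cells in EMEM (10% FBS, Pen Strep, […]) were exposed for 72 h to alkoxyamine together with an equal concentration of the alkyl radical scavenger troxerutin. Survival was read by MTT (0.5 mg/mL, 1 h, OD 550 nm) as % of control, and compared with alkoxyamine alone. At least triplicate.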

| pKa [1] | half-life [2] [h] | T [4] [°C] | T [5] [°C] | T [6] [°C] | half-life [7] [h] | logD [8] | half-life [3] [h] | Structure (SMILES) | IC50 (U-87 MG) [µM] | further results |
| --- | --- | --- | --- | --- | --- | --- | --- | --- | --- | --- |
| 6.76 | 1560 | 80 | 80 | 80 | 792 | 3.5 |  | CCOP(=O)(OCC)C(N(OC(C)c1cn(C)cn1)C(C)(C)C)C(C)(C)C (stereo in doubt; form 1) | 25 to 380 | t1/2 ([3]; buffer): 65 h |
| 6.28 |  | 80 | 70 | 60 |  | 3.4 | 2.4 | CCOP(=O)(OCC)C(N(OC(C)c1nccn1C)C(C)(C)C)C(C)(C)C (stereo in doubt; form 1) | 25 to 380 | t1/2 ([2]; buffer, pH 10.3): 130 h; t1/2 ([7]; buffer): 31 h |

Further lines, the compound ahead of its results:

| Structure (SMILES) | pKa [1] | half-life [2] [h] | T [4] [°C] | T [5] [°C] | T [6] [°C] | half-life [7] [h] | logD [8] | half-life [3] [h] | IC50 (U-87 MG) [µM] | further results |
| --- | --- | --- | --- | --- | --- | --- | --- | --- | --- | --- |
| CCOP(=O)(OCC)C(N(OC(C)c1c[nH]cn1)C(C)(C)C)C(C)(C)C (stereo in doubt; form 1) | 6.11 | 408 | 80 | 80 | 80 | 288 | 3.7 | 103 | 25 to 380 |  |
| CCOP(=O)(OCC)C(N(OC(C)n1ccnc1)C(C)(C)C)C(C)(C)C (stereo in doubt; form 1) [listing 1 of 2 here] | 5.62 |  |  |  |  |  | 3.4 |  | 25 to 380 | T [9]: 160 °C; T [10]: 160 °C |
| CCOP(=O)(OCC)C(N(OC(C)n1ccnc1)C(C)(C)C)C(C)(C)C (stereo in doubt; form 1) [listing 2 of 2 here] |  |  |  |  |  |  |  |  |  | Ea [11]: 35.6 kcal/mol; Ea [12]: 34.1 kcal/mol; Kdiss [13]: 2.69 ×10⁻⁴ /s; Kdiss [14]: 1.44 ×10⁻³ /s; Activity (U-87 MG): Dose-dependent effect; Activity (U-251 [15]): Dose-dependent effect; Activity (U-251 [16]): Active |
| CCOP(=O)(OCC)C(N(OC(C)c1ncc[nH]1)C(C)(C)C)C(C)(C)C (stereo in doubt; form 2) | 6.09 | 240 | 80 | 70 | 60 | 60 | 3.6 | 4 | 25 to 380 |  |
| CCOP(=O)(OCC)C(N(OC(C)n1ccnc1)C(C)(C)C)C(C)(C)C (stereo in doubt; form 2) |  |  |  |  |  |  |  |  |  | Ea [11]: 34.6 kcal/mol; Ea [12]: 33.7 kcal/mol; Kdiss [13]: 8.02 ×10⁻⁴ /s; Kdiss [14]: 2.45 ×10⁻³ /s; Activity (U-87 MG): Dose-dependent effect; Activity (U-251 [15]): Dose-dependent effect; Activity (U-251 [16]): Active |
